In ChEMBL document CHEMBL4837218, “Synthesis and in vitro antitumour activity of 4(R)-methyl-3-O-phosphonomethyl-α-l-threose nucleosides” (Eur J Med Chem, 2021):
Calls of active or inactive are those of the source. The rule behind the calls is not given here.

What was measured:
MDA-MB-231 [1] = assay: Cell cycle arrest in human MDA-MB-231 cells assessed as accumulation at G1 phase at 3 uM measured after 48 hrs by propidium iodide staining based flow cytometry (reference value: 46.28%); type: functional
MCF7 [2] = assay: Induction of apoptosis in human MCF7 cells assessed as increase in Noxa protein expression at 1 to 4 uM measured after 48 hrs by western blot analysis; type: functional, cell-based; conditions: dose 1-4 µM
Method in brief: (§1)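 MCF-7 and MDA-MB-231 breast cancer cells treated 48 h with a concentration series, then lysed for protein. SDS-PAGE on 5–15% gels, transfer to nitrocellulose. Blocked 2 h in 5% nonfat milk/PBS-0.1% Tween 20, primary antibodies overnight at 4 °C, biotin-conjugated secondary 1 h. X-ray film detection with densitometric quantification.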

MCF7 [3] = assay: Cell cycle arrest in human MCF7 cells assessed as accumulation at G2/M phase at 4 uM measured after 48 hrs by propidium iodide staining based flow cytometry (reference value: 0.01 %); type: functional
MDA-MB-231 [4] = assay: Induction of mitochondrial membrane potential loss in human MDA-MB-231 cells assessed as red fluorescence intensity at 6 uM measured after 48 hrs by JC1 staining-based flow cytometry analysis (reference value: 99.2 %); type: functional
MDA-MB-231 [5] = assay: Induction of apoptosis in human MDA-MB-231 cells assessed as increase in Bax to Bcl2 ratio at 3 to 9 uM measured after 48 hrs by western blot analysis; type: functional, cell-based; conditions: dose 3-9 µM; method in brief: as §1
MCF7 [6] = assay: Induction of apoptosis in human MCF7 cells assessed as increase in cleaved caspase 9 protein expression at 4 uM measured after 48 hrs in presence of cdc25c inhibitor, NSC663284 by western blot analysis; type: functional, cell-based
Method in brief: (§2)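 Four arms per cell line: untreated, test compound, 0.3 µM NSC663284 alone, and combination. Proteins harvested after 48 h and resolved by SDS-PAGE on 5–15% gels, transferred to nitrocellulose. Blocked 2 h in milk/PBS-Tween, primary antibodies overnight at 4 °C, biotin-conjugated secondary. Read on X-ray film with densitometry.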

MDA-MB-231 [7] = assay: Cell cycle arrest in human MDA-MB-231 cells assessed as accumulation at G1 phase at 9 uM measured after 48 hrs by propidium iodide staining based flow cytometry (reference value: 46.28%); type: functional
MCF7 [8] = assay: Induction of DNA damage in human MCF7 cells assessed as increase in Chk2 phosphorylation at Thr68 residue at 1 to 4 uM measured after 48 hrs by western blot analysis; type: functional, cell-based; conditions: dose 1-4 µM
Method in brief: (§3)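 Cells exposed to graded concentrations for 48 h, then proteins extracted. Run on SDS-PAGE (5–15% gels) and transferred to nitrocellulose. Blocked 2 h in 5% nonfat milk in PBS/0.1% Tween 20, primary antibody overnight at 4 °C, biotin-conjugated secondary 1 h. Visualized on X-ray film with densitometric quantitation; three independent experiments.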

MDA-MB-231 [9] = assay: Induction of apoptosis in human MDA-MB-231 cells assessed as increase in Bad protein expression at 3 to 9 uM measured after 48 hrs by western blot analysis; type: functional, cell-based; conditions: dose 3-9 µM; method in brief: as §1
MDA-MB-231 [10] = assay: Induction of DNA damage in human MDA-MB-231 cells assessed as increase in Chk1 protein expression at 3 to 9 uM measured after 48 hrs by western blot analysis; type: functional, cell-based; conditions: dose 3-9 µM; method in brief: as §3
MDA-MB-231 [11] = assay: Induction of apoptosis in human MDA-MB-231 cells assessed as early apoptotic cells at 6 uM measured after 48 hrs by Annexin V-FITC/propidium iodide staining based flow cytometric analysis (reference value: 1%); type: functional
MDA-MB-231 [12] = assay: Induction of G2/M phase cell cycle arrest in human MDA-MB-231 cells assessed as increase in Cdc25c protein expression at 3 to 9 uM measured after 48 hrs by western blot analysis; type: functional, cell-based; conditions: dose 3-9 µM
MCF7 [13] = assay: Induction of apoptosis in human MCF7 cells assessed as late apoptotic cells at 4 uM measured after 48 hrs by Annexin V-FITC/propidium iodide staining based flow cytometric analysis (reference value: 0.6 %); type: functional
MDA-MB-231 [14] = assay: Induction of apoptosis in human MDA-MB-231 cells assessed as early apoptotic cells at 9 uM measured after 48 hrs in presence of cdc25c inhibitor, NSC663284 by AnnexinV-FITC/PI staining based flow cytometry (reference value: 7.4%); type: functional
MCF7 [15] = assay: Potency index, ratio of 5-FU IC50 to test compound IC50 for anticancer activity against human MCF7 cells measured after 72 hrs by MTT assay; type: functional
Method in brief: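 MTT assay: 3000 exponentially growing cells per well, 12 h at 37 °C. Medium replaced with compound at a range of concentrations for 72 h. MTT (5 mg/mL stock) added for 4 h, formazan dissolved in DMSO. Absorbance read at 570 nm (reference 630 nm); percent inhibition gives IC50. Index is 5-FU IC50 divided by test-compound IC50.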

MCF7 [16] = assay: Induction of apoptosis in human MCF7 cells assessed as increase in cleaved caspase 7 protein expression at 4 uM measured after 48 hrs in presence of cdc25c inhibitor, NSC663284 by western blot analysis; type: functional, cell-based; method in brief: as §2
MCF7 [17] = assay: Induction of apoptosis in human MCF7 cells assessed as increase in cleaved caspase 3 protein expression at 4 uM measured after 48 hrs in presence of cdc25c inhibitor, NSC663284 by western blot analysis; type: functional, cell-based; method in brief: as §2
ECa-109 cell line = assay: Antiproliferative activity against human ECa-109 cells assessed as cell growth inhibition measured after 72 hrs by MTT assay; type: functional, cell-based; conditions: ECa-109, 72 h
Method in brief: (§4)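 Cells seeded at 3000 exponentially growing cells/well and incubated 12 h at 37 °C. Medium then replaced with fresh medium containing graded compound concentrations for 72 h; 5-FU positive control. MTT (5 mg/mL solution) added for 4 h, formazan dissolved in DMSO, absorbance read at 570 nm (reference 630 nm). Relative percentage inhibition of viable cells calculated; IC50 reported as mean ± standard deviation.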

A549 = assay: Antiproliferative activity against human A549 cells assessed as cell growth inhibition measured after 72 hrs by MTT assay; type: functional, cell-based; conditions: A549, 72 h; method in brief: as §4
MDA-MB-231 [18] = assay: Inhibition of PI3K/AKT signalling pathway in human MDA-MB-231 cells assessed as downregulation of 85ap-PI3K expression at 3 to 9 uM measured after 48 hrs by Western blot analysis; type: cell-based; conditions: dose 3-9 µM
Method in brief: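 After 48 h exposure to compound at several concentrations, cells collected and proteins extracted. SDS-PAGE on 5–15% gels, transfer to nitrocellulose, blocking 2 h in 5% nonfat milk in PBS/0.1% Tween 20, primary antibodies overnight at 4 °C, biotin-conjugated secondary 1 h. Detection on X-ray film; band densitometry.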

MDA-MB-231 [19] = assay: Induction of apoptosis in human MDA-MB-231 cells assessed as increase in cleaved PARP protein expression at 3 to 9 uM measured after 48 hrs by western blot analysis; type: functional, cell-based; conditions: dose 3-9 µM; method in brief: as §1
MDA-MB-231 [20] = assay: Induction of apoptosis in human MDA-MB-231 cells assessed as late apoptotic cells at 9 uM measured after 48 hrs in presence of cdc25c inhibitor, NSC663284 by AnnexinV-FITC/PI staining based flow cytometry (reference value: 8.3%); type: functional
MDA-MB-231 [21] = assay: Induction of mitochondrial membrane potential loss in human MDA-MB-231 cells assessed as red fluorescence intensity at 3 uM measured after 48 hrs by JC1 staining-based flow cytometry analysis (reference value: 99.2 %); type: functional
MCF7 [22] = assay: Induction of apoptosis in human MCF7 cells assessed as increase in Bax to Bcl2 ratio at 1 to 4 uM measured after 48 hrs by western blot analysis; type: functional, cell-based; conditions: dose 1-4 µM; method in brief: as §1

`C[C@H]1O[C@@H](n2cnc3c(N)nc(F)nc32)[C@H](O)[C@H]1OCP(=O)([O-])[O-].[Na+].[Na+]` was tested, and the Activity (MDA-MB-231 [1]) was 44.13%, the Activity (MCF7 [2]) was “Active” and the Activity (MCF7 [3]) was 26.15%. The Activity (MDA-MB-231 [4]) was 63.8%, the Activity (MDA-MB-231 [5]) was “Active” and the Activity (MCF7 [6]) was “inactive”. The Activity (MDA-MB-231 [7]) was 33.66%, the Activity (MCF7 [8]) was “Active” and the Activity (MDA-MB-231 [9]) was “Active”. The Activity (MDA-MB-231 [10]) was “Active”, the Activity (MDA-MB-231 [11]) was 19.1% and the Activity (MDA-MB-231 [12]) was “Active”. The Activity (MCF7 [13]) was 8.7%, the Activity (MDA-MB-231 [14]) was 5.1% and the “Ratio IC50” value (MCF7 [15]) was 41. For the same compound, the Activity (MCF7 [16]) was “inactive”, the Activity (MCF7 [17]) was “inactive” and the IC50 (ECa-109 cell line) was 2.57 µM. The IC50 (A549) was 3.48 µM, the inhibition (MDA-MB-231 [18]) was “Active” and the Activity (MDA-MB-231 [19]) was “Active”. The Activity (MDA-MB-231 [20]) was 3.2%, the Activity (MDA-MB-231 [21]) was 98.6% and the Activity (MCF7 [22]) was “Active”.
